From ChEMBL document CHEMBL4028911, “Discovery of a Small-Molecule Bromodomain-Containing Protein 4 (BRD4) Inhibitor That Induces AMP-Activated Protein Kinase-Modulated Autophagy-Associated Cell Death in Breast Cancer” (J Med Chem, 2017) come the findings set out here.

As usually defined, the pIC50 is the IC50 on a negative log10 scale, so that one unit is a factor of ten.

The species entered for data set [1] is Homo sapiens. The experiment in a line: Effect on p53 interaction with AMPK in human MDA-MB-231 cells at 3 uM by co-immunoprecipitation assay. It counts as cell-based. The essentials: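 Cells left untreated or treated, then lysed in RIPA (40 mM Tris-HCl pH 7.5, 150 mM NaCl, 0.5% NP-40, protease inhibitors, 5% glycerol, 10 mM NaF). Lysates incubated overnight at 4°C with BRD4 or p53 antibodies plus protein A/G beads, washed 3 times, resolved on 10% SDS-PAGE. Blots probed for p53 and AMPKα; inputs checked for BRD4, p53 and AMPKα.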

In data set [2] the test system is MDA-MB-231. The experiment in a line: Induction of autophagy in human MDA-MB-231 cells assessed as upregulation of beclin1 expression at 3 uM measured up to 36 hrs by Western blot analysis. In kind it is functional, cell-based. A digest of the protocol:
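MDA-MB-231 cells (DMEM, 10% FBS, 37 °C, 5% CO2) exposed to 3 μM for indicated times. Adherent and floating cells collected, lysed in RIPA with 1 mM PMSF at 4 °C for 1 h. Protein quantified by DC assay, resolved on 10-15% SDS-PAGE, blotted to PVDF, ECL detection.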
In general terms: In western blotting, separated proteins are transferred to a membrane and probed.

Data set [3] concerns Mus musculus. The experiment in a line: Toxicity in BALB/c mouse xenografted with human MDA-MB-231 cells assessed as effect on body weight at 25 to 100 mg/kg, ig administered once a day for […] measured every 3 days. Particulars: in vivo, po. In kind it is organism-based. A digest of the protocol:
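Female BALB/c nude mice (6-8 weeks, 20-22 g) with subcutaneous MCF-7 or MDA-MB-231 xenografts (5×10^6 cells). At 100 mm3, given 25, 50 or 100 mg/kg intragastrically once daily, or vehicle, for 24 or 27 days. Body weight recorded every 3 days. MCF-7 n=7, MDA-MB-231 n=6 per group.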
Background: Xenograft models place foreign cells or tissue in a host animal.

Data set [4] concerns the target T1, Bromodomain-containing protein 4 (Homo sapiens, UniProt O60885). In words: Inhibition of His/thioredoxin-tagged human recombinant BRD4 bromodomain-1 (43 to 166 residues) expressed in Escherichia coli BL21 Star (DE3) pre-incubated for 30 mins followed by biotinylated histone peptide H4 addition measured after 30 mins by AlphaScreen assay.
Data set [5] addresses T1, Bromodomain-containing protein 4. In words: Inhibition of BRD4 in human MDA-MB-231 cells assessed as reduction in FIP200 protein expression at 3 uM up to 36 hrs by Western blot analysis. In kind it is cell-based. The essentials:
(§1)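 MCF-7 (1.5 μM) or MDA-MB-231 (3 μM) cells treated for indicated times. Adherent and floating cells lysed in RIPA with 1 mM PMSF. Equal protein run on 10-15% SDS-PAGE, blotted to PVDF, blocked in milk or BSA, HRP/ECL detection. β-actin loading control.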

In data set [6] the test system is MCF7. In words: Induction of autophagy in human MCF7 cells assessed as induction of autophagic vacuoles at 1.5 uM by MDC-based fluorescence microscopy. It counts as functional, cell-based. A digest of the protocol: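 MCF-7 cells treated with 1.5 µM for indicated times. Stained with 0.05 mM monodansylcadaverine and autophagic vacuoles observed by fluorescence microscopy.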

Data set [7] relates to Mus musculus. The experiment in a line: Induction of LC3 accumulation in BALB/c mouse xenografted with human MDA-MB-231 cells at 100 mg/kg, ig administered once a day for 24 days by Western blot analysis. It counts as functional, organism-based. A digest of the protocol:
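Tumor tissues excised from MCF-7 or MDA-MB-231 xenograft mice were lysed and analysed by western blot for BRD4, c-Myc, LC3 and cleaved caspase-3.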

In data set [8] the target is T1, Bromodomain-containing protein 4. In words: Inhibition of BRD4 interaction with p53 in human MDA-MB-231 cells at 3 uM by co-immunoprecipitation assay. In kind it is cell-based. A digest of the protocol: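 Cells lysed in RIPA buffer (40 mM Tris-HCl pH 7.5, 150 mM NaCl, 0.5% NP-40, 5% glycerol, 10 mM NaF, protease inhibitors). Lysates incubated overnight at 4 °C with BRD4 or p53 antibody plus protein A/G beads, washed 3 times, resolved on 10% SDS-PAGE and blotted for AMPKα or p53.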

For data set [9] the target is unchanged. The experiment in a line: Inhibition of BRD4 in human MCF7 cells assessed as increase in ATG13 phosphorylation at ser318 at 1.5 uM up to 36 hrs by Western blot analysis. In kind it is cell-based. The essentials:
as §1

The test system of data set [10] is MCF7. The experiment in a line: Downregulation of HMGB1 expression in human MCF7 cells at 1.5 uM measured up to 24 hrs by Western blot analysis. In kind it is functional, cell-based. The essentials:
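MCF-7 (1.5 µM) or MDA-MB-231 (3 µM) cells treated for indicated times. Adherent and floating cells lysed in RIPA with 1 mM PMSF, 4°C for 1 h. Equal protein run on 10-15% SDS-PAGE, transferred to PVDF, blocked with milk or BSA, probed with primary then HRP secondary antibodies, ECL detection; β-actin as loading control.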

The test system of data set [11] is MDA-MB-468. The experiment in a line: Induction of autophagy in human MDA-MB-468 cells assessed as upregulation of beclin1 expression measured up to 48 hrs by Western blot analysis. In kind it is functional, cell-based.
Data set [12] addresses T1, Bromodomain-containing protein 4. In words: Inhibition of BRD4 in human MDA-MB-231 cells assessed as reduction in ATG13 protein expression at 3 uM up to 36 hrs by Western blot analysis. It counts as cell-based. A digest of the protocol: as §1
In data set [13] the test system is MCF7. The experiment in a line: Antiproliferative activity against human MCF7 cells after 24 hrs by MTT assay. The following applies: MCF7, 24 h. It counts as functional, cell-based. For orientation: Tetrazolium assays rely on reduction of a dye to a coloured formazan, in cell work by metabolically active cells.
For data set [14], the system named is MCF7. In words: Induction of autophagy in human MCF7 cells assessed as increase in LC3B puncta at 1.5 uM after 24 hrs by DAPI-staining based immunocytochemistry. In kind it is functional, cell-based. The essentials:
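MCF-7 cells treated with 1.5 µM for 24 h and blocked with 1.5% goat serum in PBS. Incubated overnight at 4°C with anti-LC3B (1:200) in PBS/1% BSA, then FITC secondary for 1 h at room temperature. Nuclei counterstained with DAPI; LC3B puncta imaged.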

The target of data set [15] is T1, Bromodomain-containing protein 4. The experiment in a line: Inhibition of BRD4 in human MCF7 cells assessed as downregulation of mTOR phosphorylation at ser244 at 1.5 uM measured up to 36 hrs by Western blot analysis. In kind it is cell-based. A digest of the protocol:
as §1

Data set [16] concerns MDA-MB-468. The experiment in a line: Induction of autophagy in human MDA-MB-468 cells assessed as increase in LC3-2 expression expression measured up to 48 hrs by Western blot analysis. In kind it is functional, cell-based.
Data set [17] deals with T1, Bromodomain-containing protein 4. In words: Inhibition of BRD4 in human MDA-MB-231 cells assessed as increase in ATG13 phosphorylation at ser318 at 3 uM up to 36 hrs by Western blot analysis. In kind it is cell-based. The essentials: as §1
Data set [18] deals with MDA-MB-231. The experiment in a line: Induction of autophagy in human MDA-MB-231 cells assessed as downregulation of p62/SQSTM1 expression at 3 uM in presence of ATG5 siRNA by Western blot analysis. It counts as functional, cell-based.
The target of data set [19] is T1, Bromodomain-containing protein 4. The experiment in a line: Inhibition of BRD4 in human MDA-MB-231 cells assessed as induction of AMPKalpha phosphorylation at thr172 at 3 uM measured up to 36 hrs by Western blot analysis. In kind it is cell-based. The essentials:
as §1

For data set [20] the target is unchanged. In words: Inhibition of BRD4 in human MDA-MB-231 cells assessed as downregulation of mTOR phosphorylation at ser244 at 3 uM measured up to 36 hrs by Western blot analysis. In kind it is cell-based. The essentials: as §1
Data set [21] relates to MDA-MB-231. In words: Induction of autophagy in human MDA-MB-231 cells assessed as induction of autophagic vacuoles at 3 uM by MDC-based fluorescence microscopy. It counts as functional, cell-based. A digest of the protocol:
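MDA-MB-231 cells exposed to 3 μM for indicated times, stained with 0.05 mM monodansylcadaverine, and autophagic vacuoles viewed by fluorescence microscopy.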

pIC50: −log10 of the molar value. Calls of active or inactive are those of the source. The rule behind the calls is not given here.

For `Cc1cc(-c2nc3sc4c(c3c(=O)[nH]2)CCN(C)C4)cc(C)c1O`, the result in data set [1], in data set [11] and in data set [18] was inactive. The result in data set [2], in data set [6], in [7], in [10], in data set [14] and in [16] was Active. Also, the outcome in data set [21] was Active. Further, the Activity entry in [3] is “Non-Toxic”. The pIC50 in data set [4] is 6.37; in data set [13], 5.79. Also, the inhibition result in data set [5], in data set [9], in data set [12], in data set [15], in [17] and in [19] was “Active” throughout. Also, in [20], the inhibition result was “Active”. The inhibition entry in data set [8] is “inactive”.
